Results taken from ChEMBL document CHEMBL1123034 (J Med Chem, 1985).

Tests used:
[1] = biological target: Neuronal acetylcholine receptor; assay type: tissue-based, Brain
[2] = biological target: T1, Neuronal acetylcholine receptor (Rattus norvegicus) (UniProt P04757+P09483+P12389+P12390+P12392+P43144+Q9JLB5+P12391+P43143+P20420+Q05941); experiment: Compounds was evaluate for their ability to enhance (+/-)-[3H]nicotine binding at a dose range 10 E -10 - 10 E -5 M was reported; assay type: protein-complex assay
How it was run: (§1)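 Whole-brain P2 fraction from female Sprague-Dawley rats (200–300 g), prepared at 4 °C, ~2 mg protein per tube. […] Nonspecific binding defined with 10^-2 M (-)-nicotine. Triplicates, usually four homogenates. Enhancement assessed by two-way ANOVA or pooled t-test.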

[3] = biological target: T1, Neuronal acetylcholine receptor (Rattus norvegicus)
[4] = biological target: Neuronal acetylcholine receptor; experiment: Compound was evaluated for ability to enhance the binding of (+/-)-[3H]nicotine to the rat brain P2 fraction at binding site 1; assay type: tissue-based
How it was run: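 Whole-brain P2 fraction from female Sprague-Dawley rats (200–300 g), prepared at 4 °C, ~2 mg protein per tube. Triplicates, usually four homogenates. Enhancement assessed by two-way ANOVA or pooled t-test.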

[5] = biological target: Neuronal acetylcholine receptor; experiment: Compounds was evaluated in vitro for ability to enhance and inhibit the binding of (+/-)-[3H]nicotine to the rat brain P2 fraction at binding site 1; 10e-10-10e-3
How it was run: as §1

[6] = biological target: T1, Neuronal acetylcholine receptor (Rattus norvegicus); experiment: Compounds was evaluate for their ability to enhance (+/-)-[3H]nicotine binding at a dose range 10 E -10 - 10 E -7 M was reported; assay type: protein-complex assay
How it was run: (§2)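 Bound ligand collected on poly-L-lysine-soaked glass-fibre filters, washed with cold Hepes and counted by liquid scintillation. Nonspecific binding defined with 10^-2 M (-)-nicotine. Triplicates, usually four homogenates. Enhancement tested by two-way ANOVA with linear/quadratic dose components, or pooled t-test.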

[7] = biological target: T1, Neuronal acetylcholine receptor (Rattus norvegicus); experiment: Compounds was evaluate for their ability to enhance (+/-)-[3H]nicotine binding at a dose range 10 E -10 - 10 E -6 M was reported; assay type: protein-complex assay
How it was run: as §1

[8] = biological target: Neuronal acetylcholine receptor
[9] = biological target: T1, Neuronal acetylcholine receptor (Rattus norvegicus); remark: listed apart in the source
[10] = biological target: T1, Neuronal acetylcholine receptor (Rattus norvegicus); experiment: Compounds was evaluate for their ability to enhance (+/-)-[3H]nicotine binding at a dose range 10 E -8 - 10 E -4 M was reported; assay type: protein-complex assay
How it was run: as §1

[11] = biological target: T1, Neuronal acetylcholine receptor (Rattus norvegicus); experiment: Compounds was evaluate for their ability to enhance (+/-)-[3H]nicotine binding at a dose range 2.5*10e-9-2.5*10e-5 M was reported; assay type: protein-complex assay
How it was run: as §1

[12] = biological target: Neuronal acetylcholine receptor; assay type: tissue-based, Brain; remark: listed apart in the source
[13] = biological target: T1, Neuronal acetylcholine receptor (Rattus norvegicus); experiment: Compounds was evaluated for their ability to enhance (+/-)-[3H]nicotine binding at a dose range 10 E -9 - 10 E -6 M was reported; assay type: protein-complex assay
How it was run: as §2

[14] = biological target: T1, Neuronal acetylcholine receptor (Rattus norvegicus); remark: listed apart in the source
[15] = biological target: T1, Neuronal acetylcholine receptor (Rattus norvegicus); remark: listed apart in the source
[16] = biological target: T1, Neuronal acetylcholine receptor (Rattus norvegicus); remark: listed apart in the source
[17] = biological target: T1, Neuronal acetylcholine receptor (Rattus norvegicus); experiment: Compounds was evaluate for their ability to enhance (+/-)-[3H]nicotine binding at a dose range 10 E -12- 10 E -5 M was reported; assay type: protein-complex assay
How it was run: as §1

CN1CCCCC1
Kd [1]: 1200 µM
Mean enhancement of binding [2]: 10

CC1CCCNC1 (stereo not given)
Mean enhancement of binding [3]: 5.2
Kd [1]: 890 µM

CCC1CCCCN1 (stereo not given)
Kd [1]: 7900 µM

CN1C(=O)CCC1c1cccnc1 (stereo not given)
Kd [4]: 0.62 µM
Kd [1]: 4700 µM

CC1CCCCN1 (stereo not given)
Kd [1]: 3200 µM
Kd [5]: < 0.0001 µM

Nc1ccccn1 [2-AMINOPYRIDINE]
Mean enhancement of binding [6]: 12.4
Kd [1]: 200 µM

CCc1ccccn1
Mean enhancement of binding [7]: 10.9
Kd [1]: 100 µM

Cc1ccccn1
Kd [8]: 64000 µM
Kd [1]: 0.05 µM
Mean enhancement of binding [9]: 20.7

CCCc1ccccn1
Kd [1]: 1.7 µM
Mean enhancement of binding [2]: 15.2

Cc1ccncc1
Mean enhancement of binding [3]: 6.6
Kd [1]: 2200 µM

ON1CCCCC1
Mean enhancement of binding [10]: 8.5
Kd [1]: 6000 µM

CNC1(C)C2CCC(C2)C1(C)C (stereo not given)
Mean enhancement of binding [11]: 16.4

CN1CCC(O)CC1
Mean enhancement of binding [3]: 13
Kd [1]: 3400 µM

OC1CCCNC1 (stereo not given)
Mean enhancement of binding [3]: 8.6
Kd [1]: 820 µM

c1ccncc1 [PYRIDINE]
Kd [1]: 3300 µM

C1CCNCC1 [PIPERIDINE]
Kd [1]: 0.12 µM
Kd [12]: 69 µM
Mean enhancement of binding [13]: 10.3

CCc1cccnc1
Mean enhancement of binding [7]: 5.4
Kd [1]: 9.5 µM

Cc1cccnc1 [3-METHYLPYRIDINE]
Kd [4]: 1800 µM

OC1CCNCC1
Mean enhancement of binding [3]: 4
Kd [1]: 3000 µM

CN1CCC[C@H]1c1cccnc1
Mean enhancement of binding [14]: 4.7

CC1CCNCC1
Mean enhancement of binding [3]: 6.1
Kd [1]: 3900 µM

CCCC1CCCCN1 (stereo not given)
Kd [1]: 97 µM

Nc1cccnc1
Mean enhancement of binding [7]: 2.4
Kd [1]: 380 µM

CN1[C@@H](CC(=O)c2ccccc2)CCC[C@H]1C[C@H](O)c1ccccc1
Mean enhancement of binding [15]: 18.2

C[N+](C)(C)CCOC(N)=O
Mean enhancement of binding [16]: 15

C1CCNC1 [PYRROLIDINE]
Mean enhancement of binding [7]: 4.5

CN1[C@@H]2CC[C@H]1C[C@@H](OC(=O)C(CO)c1ccccc1)C2 (stereo not given in full)
Mean enhancement of binding [17]: 14.9

CCc1ccncc1
Kd [1]: 87 µM

CCN1CCCCC1
Mean enhancement of binding [7]: 23
Kd [1]: 3.3 µM

CN1CCCC1 [N-METHYL PYRROLIDINE (NMP)]
Mean enhancement of binding [7]: 4.1
Kd [1]: 52 µM

Cc1cccc(C)n1
Mean enhancement of binding [3]: 3.1
Kd [1]: 10000 µM

Oc1ccccn1
Mean enhancement of binding [3]: 10
Kd [1]: 880 µM
